Source: ChEMBL document CHEMBL1140307, “Design and synthesis of alpha-aryloxyphenylacetic acid derivatives: a novel class of PPARalpha/gamma dual agonists with potent antihyperglycemic and lipid modulating activity” (J Med Chem, 2005)

Experiments:
[1] = tested on: Rattus norvegicus; test: Effect (150 mg/kg) on PPAR gamma- mediated effects measured as change in liver weight in rats; assay type: functional
Summary of the method: (§1)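 Male Sprague-Dawley rats (about 200 g, n = 6) were fed rodent chow and gavaged once daily for 2 weeks with compound in 0.5% methylcellulose. Body weight was recorded on days 1, 4, 6, 8, 11 and 14. Rats were euthanized with CO2 24 h after the last dose, and BAT, heart and liver were weighed. Blood was taken by heart puncture for hematocrit. Results are mean ± SD versus vehicle.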

[2] = tested on: Rattus norvegicus; test: Effect (150 mg/kg) on PPAR gamma- mediated effects measured as change in brown adipose tissue weight in rats; assay type: functional; summary of the method: as §1
[3] = tested on: Rattus norvegicus; test: Effect (150 mg/kg) on PPAR gamma- mediated effects measured as change in hematocrit weight in rats; assay type: functional; summary of the method: as §1
[4] = tested on: Rattus norvegicus; test: Effect (150 mg/kg) on PPAR gamma- mediated effects measured as change in body weight in rats; assay type: functional; summary of the method: as §1
[5] = tested on: Rattus norvegicus; test: Effect (150 mg/kg) on PPAR gamma- mediated effects measured as change in heart weight in rats; assay type: functional; summary of the method: as §1
[6] = biological target: T1, Peroxisome proliferator-activated receptor alpha (Homo sapiens, UniProt Q07869); test: In vitro binding affinity for human PPAR alpha
T1 sequence (Q07869 whole entry): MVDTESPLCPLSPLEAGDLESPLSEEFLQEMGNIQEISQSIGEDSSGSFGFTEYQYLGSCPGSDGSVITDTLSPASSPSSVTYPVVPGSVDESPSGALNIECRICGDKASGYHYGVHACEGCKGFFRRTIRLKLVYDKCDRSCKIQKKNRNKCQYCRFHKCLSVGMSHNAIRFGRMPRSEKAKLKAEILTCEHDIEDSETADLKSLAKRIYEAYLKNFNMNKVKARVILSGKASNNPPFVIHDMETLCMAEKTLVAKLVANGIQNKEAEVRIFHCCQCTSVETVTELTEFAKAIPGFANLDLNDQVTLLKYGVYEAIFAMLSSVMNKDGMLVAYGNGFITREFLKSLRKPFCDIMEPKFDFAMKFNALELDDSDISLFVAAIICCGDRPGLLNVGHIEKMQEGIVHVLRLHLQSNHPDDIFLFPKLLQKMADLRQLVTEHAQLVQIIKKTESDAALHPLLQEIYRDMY

[7] = biological target: T1, Peroxisome proliferator-activated receptor alpha; test: Agonist response against human PPAR alpha in transactivation assay
[8] = biological target: T2, Peroxisome proliferator-activated receptor gamma (Homo sapiens, UniProt P37231); test: In vitro binding affinity for human PPAR gamma
T2 sequence (P37231 whole entry): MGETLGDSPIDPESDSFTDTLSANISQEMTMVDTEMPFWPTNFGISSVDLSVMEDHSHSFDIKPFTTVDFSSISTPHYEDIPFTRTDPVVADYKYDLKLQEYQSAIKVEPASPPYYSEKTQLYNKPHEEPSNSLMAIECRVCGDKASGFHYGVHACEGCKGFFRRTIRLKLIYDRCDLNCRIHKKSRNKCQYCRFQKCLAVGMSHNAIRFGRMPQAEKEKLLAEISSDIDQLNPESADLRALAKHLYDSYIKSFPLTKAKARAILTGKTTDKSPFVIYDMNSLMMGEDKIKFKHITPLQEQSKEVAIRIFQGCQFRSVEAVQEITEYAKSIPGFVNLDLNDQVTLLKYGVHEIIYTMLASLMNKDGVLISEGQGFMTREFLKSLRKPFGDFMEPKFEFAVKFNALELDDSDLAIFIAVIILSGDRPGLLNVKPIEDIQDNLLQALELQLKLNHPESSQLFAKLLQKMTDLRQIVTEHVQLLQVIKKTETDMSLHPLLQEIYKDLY

[9] = biological target: T2, Peroxisome proliferator-activated receptor gamma; test: Agonist response against human PPAR gamma in transactivation assay; assay type: functional
[10] = Area under concentration time curve of compound when administered perorally at a dose of 2 mg/kg to dogs; assay type: ADME, organism-based, Canis lupus familiaris; set-up: dose 2 mg/kg, route oral; settings: dog, in vivo, po
Summary of the method: (§2)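 Male Sprague-Dawley rats (n = 3) and male adult Beagle dogs (n = 4) were fasted overnight. They received either a 2 mg/kg oral gavage dose or a 0.5 mg/kg IV bolus. Blood was drawn into heparin tubes from a femoral arterial cannula (rat) or the jugular vein (dog) at set time points. Plasma was acidified with 0.5 M formate pH 3.0, stored at -70 °C and quantified by LC-MS/MS.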

[11] = Oral bioavailability in dog; assay type: ADME, organism-based, Canis lupus familiaris; settings: in vivo; summary of the method: as §2
[12] = Oral bioavailability in rat; assay type: ADME, organism-based; settings: in vivo; summary of the method: as §2
[13] = tested on: Cricetinae gen. sp.; test: Percentage change in the serum cholesterol upon administration of compound (10 mpk) in hamster; assay type: functional
Summary of the method: (§3)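 Male Golden Syrian hamsters were fed normal rodent chow and dosed orally once daily with compound. Serum total cholesterol and triglyceride were measured and expressed as percent change versus vehicle controls.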

[14] = Area under concentration time curve of compound when administered perorally at a dose of 2 mg/kg to rats; assay type: ADME, organism-based; set-up: dose 2 mg/kg, route oral; settings: rat, in vivo, po; summary of the method: as §2
[15] = tested on: Cricetinae gen. sp.; test: Percentage change in the serum triglyceride upon administration of compound (10 mpk) in hamster; assay type: functional; summary of the method: as §3
[16] = biological target: T3, Peroxisome proliferator-activated receptor alpha (Homo sapiens) (UniProt Q07869); test: Maximal activation of human Peroxisome proliferator activated receptor alpha
T3 sequence (whole entry): T1 sequence (Q07869 whole entry)
Summary of the method: (§4)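 Cell-based transactivation assay using GAL4-PPAR chimeric receptors with a reporter gene carrying a GAL4 response element. The top concentration tested was 3 µM. Values are the mean of three determinations.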

[17] = biological target: T4, Peroxisome proliferator-activated receptor gamma (Homo sapiens) (UniProt P37231); test: Maximal activation of human Peroxisome proliferator activated receptor gamma; summary of the method: as §4
T4 sequence (whole entry): T2 sequence (P37231 whole entry)

IC50 [6] [nM] | EC50 [7] [nM] | IC50 [8] [nM] | EC50 [9] [nM] | SMILES | other results
89 | 250 | 210 |  | CCCc1cc(C(=O)CC)cc(CCC)c1O[C@H](C(=O)O)c1ccc(C(F)(F)F)cc1 | 
550 |  | 1790 |  | CCCc1cc2c(oc(=O)n2C(C)C)c(CCC)c1O[C@H](C(=O)O)c1ccccc1 | 
800 |  | 4680 |  | CCCc1cc(C(=O)c2ccccc2)cc(CCC)c1OC(C(=O)O)c1ccccc1 (configuration not stated) | 
230 | 270 | 160 | 430 | CCCc1cc2c(=O)n(C(C)C)oc2c(CCC)c1O[C@H](C(=O)O)c1ccc(C(C)C)cc1 | 
790 |  | 260 | 370 | CCCc1cc2c(=O)n(C(C)C)oc2c(CCC)c1O[C@H](C(=O)O)c1ccc(CC(C)C)cc1 | 
260 | 260 | 220 | 360 | CCCc1cc(C(=O)CC)cc(Cl)c1O[C@H](C(=O)O)c1ccc(C(C)C)cc1 | 
74 | 290 | 99 | 120 | CCCc1cc2c(oc(=O)n2CC)c(CCC)c1O[C@H](C(=O)O)c1ccc(C(C)C)cc1 | Liver weight [1]: 22.4 g; AUC [10]: 9.1 µM·h; bioavailability [11]: 35%; bioavailability [12]: 72%; BAT [2]: 0.24 g; Change [13]: -25%; AUC [14]: 127 µM·h; Change [15]: -6%; Hematocrit [3]: 45.6%; Body weight [4]: 283 g; Heart weight [5]: 1.1 g
51 | 100 | 2760 |  | CCCc1cc(C(=O)CC)cc(CCC)c1OC(C(=O)O)c1ccccc1 (configuration not stated) | 
58 | 39 | 220 | 180 | CCCc1cc(C(=O)CC)cc(CCC)c1O[C@H](C(=O)O)c1ccc(CC(C)C)cc1 | Maximal activation [16]: 807%; Maximal activation [17]: 66%

Continued, compound first:

SMILES | IC50 [6] [nM] | EC50 [7] [nM] | IC50 [8] [nM] | EC50 [9] [nM] | other results
CN(CCOc1ccc(CC2SC(=O)NC2=O)cc1)c1ccccn1 (configuration not stated) [ROSIGLITAZONE] |  |  |  |  | Liver weight [1]: 16.6 g; BAT [2]: 1.03 g; Hematocrit [3]: 41.3%; Body weight [4]: 322 g; Heart weight [5]: 1.46 g
CCCc1cc2c(=O)n(C3CCCCC3)oc2c(CCC)c1O[C@H](C(=O)O)c1ccc(C(C)C)cc1 | > 15000 |  | 440 |  | 
CCCc1cc(C(=O)CC)cc(CCC)c1O[C@@H](C(=O)O)c1ccc(C(C)C)cc1 | 3900 |  | 2980 |  | 
CCCc1cc2c(oc(=O)n2CC2CC2)c(CCC)c1O[C@H](C(=O)O)c1ccc(C(C)C)cc1 | 130 |  | 120 | 330 | 
CCCc1cc2c(=O)n(C)oc2c(CCC)c1O[C@H](C(=O)O)c1ccccc1 | 850 | 670 | 3800 | 390 | 
CCCc1cc(C(=O)CC)cc(CCC)c1NC(C(=O)O)c1ccc(C(C)C)cc1 (configuration not stated) | > 50000 |  | > 50000 |  | 
CCC(=O)c1ccc(OC(C(=O)O)c2ccccc2)cc1 (configuration not stated) | > 50000 |  | > 50000 |  | 
